Measurements published in the EternaBench riboswitch data.

Tested on: MS2 coat protein
Assay: apparent Kd, MS2 coat protein; higher = weaker binding; RNA-MaP array; FMN 200 µM where present
In short: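 Two titrations, one without ligand and one with constant ligand, were run with SNAP-549-labelled MS2 coat protein from 0.7 or 1.5 nM, doubling to 3 µM. The targets were designs transcribed by stalled E. coli RNA polymerase on Illumina sequencing-chip clusters, in 100 mM Tris-HCl pH 7.5, 80 mM KCl, 4 mM MgCl2, BSA, DTT, yeast tRNA and Tween-20. The apparent Kd is the median of filtered per-cluster binding-curve fits, with green signal normalised to red-channel RNA signal and control-cluster median Fmax.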

[1] = designed as: OFF switch for flavin mononucleotide, no ligand
[2] = ligand present: flavin mononucleotide, designed as: OFF switch for flavin mononucleotide
[3] = designed as: ON switch for flavin mononucleotide, no ligand
[4] = ligand present: flavin mononucleotide, designed as: ON switch for flavin mononucleotide

Row | Sequence | apparent Kd [1] [nM] | apparent Kd [2] [nM] | apparent Kd [3] [nM] | apparent Kd [4] [nM]
1 | AAAAAUGGAGGAUAUACAUGAGGAUCACCCAUGUGUGGGCAUACUAUGUCGGCGUCAGGUAGAAGGCCAAAAAA | 40.8 | 48.9 |  | 
2 | CUUAGACAUGAGGAUCACCCAUGUGAGGAUAUGAUGCGAUCGUCGAAAGACGAUAGCAUCAGAAGGCACAUAUG | 132 | 301 |  | 
3 | CGUGGCCGAGGAUAUACGGACGUGUCGCCGGGUGUCGUGGGACAUGAGGAUCACCCAUGUAGAAGGUGGUUGUC | 53.5 | 39 |  | 
4 | GUCCGAAGGGAGAAGGGCUAGGAGGUCCAGCUUAUGUGUGUUGCAACAUGAGGAUCACCCAUGUAGCAGGAUAUCCCUCGUACA | 44.5 | 333 |  | 
5 | AUACUUAAUGAAGGAUAUCUCAGCAUAAACCUGAGAGAAGGUCAUUAUUACAUGAGGAUCACCCAUGUUGUAGUUAAUGGGUAA | 352 | 341 |  | 
6 | UUGAGGUCAGGAUAUGCAUGGCGGGACUUGCGUCGUGGCGUGCAGAAGGGACAUGAGGAUCACCCAUGUGGAGG | 176 | 233 |  | 
7 | UAAAAGACUAGCAAAUAAUCCUUCACAUGAGGAUCACCCAUGUAGGAUAUGAGCAGAAAAUCUGCUCAGAAGGACAUGCUAGUC | 3.22 | 3.68 |  | 
8 | UGCUAAUUGUAGAAGGGUGACAUGAGGAUCACCCAUGUUCACAUGCGAUUUACGGCGCAUGUUCCACAGGAUAUACAGUUGAGU |  |  | 342 | 60.1
9 | UAGUAGUGAGGAUAUACAUGGAUAUACAUUCAUGUGGACCUACAUGAGGAUCACCCAUGUAGAAGGCACUACUA | 41.9 | 91.4 |  | 
10 | UCAUCAGCGGGCGGGUCGGUUGGACAUGAGGAUCACCCAUGUAGAAGGACCGGUGGACUCCGGCGGUAGGAUAUACAUUUGGUG | 16.1 | 26.3 |  | 
11 | AAUAACAGAGGAUAUACUGUUUUAUGUGUUUGUUGUUUUGAACAUGAGGAUCACCCAUGUAGAAGGCUGAGUAA | 29.1 | 25.9 |  | 
12 | CCGGAAAGGAAGGAUAUGCUAGACGAAAGUCUAGCAGAAGGUCCUACAUGAGGAUCACCCAUGUGUCCUACCGG | 47.2 | 60.5 |  | 
13 | UCCUUACUGGUCAGGAUAUACAGUCGCGGGUGGGUGUAGAAGGGACAUGAGGAUCACCCAUGUACGUUGCAGCC | 40.6 | 40.9 |  | 
14 | UUGGACGUCGUAGGAUAUGUAGGAUAUUCCUACAUGAGGAUCACCCAUGUUGACAUGGAAGAAGGACAGAAGGCCGAUGUCCAU |  |  | 409 | 4.87
15 | AAUUUAAUACAUGAGGAUCACCCAUGUAAUACUUGUAAGAUCAAGGAUAUCAGCUCGUUUAGAGCUGAGAAGGUGAUCACAUGU |  |  | 58.2 | 198
16 | UGCUGUGUCAGAGGAUAUACUCUAAUAAUCCAUUGCAAAUAGCGAUGGACAUGAGGAUCACCCAUGUAGAAGGCUGUCACAGCA | 73.6 | 140 |  | 
17 | AGCAGACGAGGAUAUGAUAAAGAUCACAUGAGGAUCACCCAUGUACGCAGGAUACUGCGAUCAGAAGGCGUCUGCU | 13 | 13.8 |  | 
18 | CCGUCCUGAGGAUAUCCACCCUCAUACAUGAGGAUCACCCAUGUUCACCCUUGGGUUCCCGGAGAAGGCAGUUUUC | 243 | 374 |  | 
19 | GUCGCUAGAGGAUAUACAAUGGUAUAUGAUCCUAGUGACAUACAUGAGGAUCACCCAUGUAGAAGGCUAGUAUU | 23.5 | 19 |  | 

Row | Sequence | apparent Kd [1] [nM] | apparent Kd [2] [nM] | apparent Kd [3] [nM] | apparent Kd [4] [nM]
20 | UCUGGUCGAGGAUAUACAUGAGGAUCACCCAUGUUGAUCAAGCGACUUCGGUCGCAAUGUAGAAGGCGACCAGA | 627 | 182 |  | 
21 | CCCUCACAUGAGGAUCACCCAUGUCAGGAUAUCUCACAUCGGCCUUAGGCCGAUGUCUAGAGAAGGGACGUAUC | 22.1 | 29.5 |  | 
22 | ACAUGAGGAUCACCCAUGUAAUGAAGGGUACUAUACUAAACGUAGGAUAUCGAUGUAAGAUUGUACGAGAAGGACGAUUGCCUU |  | 38.8 |  | 
23 | UGGUACAUGGGAGGAUAUGGGUUGAUAACAUGAGGAUCACCCAUGUUAAAUAUGCCUCUUGGCAACUAGAAGGCCCAUGUACCU |  |  | 512 | 41.8
24 | CAACUGGCACAGAAGGGUGACAUGAGGAUCACCCAUGUAGCGUGGCACUCAGGAGGAGCCACGCCACAGGAUAUGUGCGGGCAC |  |  | 42.3 | 78.4
25 | CUCGGACAUGAGGAUCACCCAUGUGAGGAUAUGAUGCGAUCGUCGAAAGACGAUAGCAUCAGAAGGUACAAAUG | 52 | 42.9 |  | 
26 | GCAUGGUAUGAGAAGGCAUAUUUAAUCUAACAUCAUGUUUACAUGAGGAUCACCCAUGUUACCAAUGAGGAUAUCAUACCGUGC | 9.67 | 9.8 |  | 
27 | AUGUGCCGGUCAGGAUAUCAACCACAUUGGCCAUGAGAAGGGACAGCACAUGAGGAUCACCCAUGUACACGCUGUGCGGAUGGG | 273 | 122 |  | 
28 | AUAAUUUUAUAUAUCAUAUAAAUCAGAAGGCAUAACAUGAGGAUCACCCAUGUAUAUUAUUGUUAUGAGGAUAUGAUUUAGUUA | 15.8 | 65.5 |  | 
29 | CCAGCGUAUGUAAGGAUAUGCUGGUCCUUGGAUCAGCAGAAGGUACAUGAGGAUCACCCAUGUGUAAUCGUUGG | 20.6 | 56.1 |  | 
30 | CGCUGGUGACAGCAUCCAUCAAAACAUGAGGAUCACCCAUGUAGAAGGCUGUACGGUUACCGUACAGAGGAUAUACAAUGAUGG | 7.56 | 9.75 |  | 
31 | GCCAUCGUAUGAGGAUAUGGCACCGAAACGGUGCCAGAAGGCAUGUCGAUAGACAUGAGGAUCACCCAUGUAUUAUCGAUGGCA |  |  | 107 | 31.3
32 | CACCGUAACUGAGGAUAUCAAACAUGAGGAUCACCCAUGUAAUAAAUGAGAAUUUCGAAUGUACCUGAGAAGGCAGAAACCGGC | 38 | 48.3 |  | 
33 | GCUGCGCGAGGAUAUGCGGUUCGCGCGGUGGCCGCUGGCGGACAUGAGGAUCACCCAUGUAGAAGGCGUGCGGG | 17 | 19.4 |  | 
34 | CUUGUGUUAGGAUAUGCGCCCUGCAGAAGCAGGGCCAGAGAGCAGAAGGAACAUGAGGAUCACCCAUGUGUGAC | 65.5 | 53.7 |  | 
35 | CUAUUGGUAACAGGAUAUAUGAGUCCUACAUGAGGAUCACCCAUGUAGGUGAUCAAACAUGAUUAGUAGAAGGGUUACCAAUAG |  |  | 40.9 | 8.8
36 | CUUAGACAUGAGGAUCACCCAUGUGAGGAUAUGAUGCGAUCGUGCUGACAUGAUCGCAUCAGAAGGCACAAAUG | 141 | 173 |  | 
37 | GAGUGGUGGAAAGGAUAUGCAUUGUUAUUCACUGUAGAAGGUUCUAACAUGAGGAUCACCCAUGUAGGACUAUUCCUGUGUUUU |  |  | 13.3 | 12.6
38 | UUACUCAUGUAAGGAUAUGCAGCCGUUUCGGCUGCAGAAGGUACUAUAAUACAUGAGGAUCACCCAUGUCUAUAAACUAAAGAC |  |  | 84.2 | 45.8

Row | Sequence | apparent Kd [1] [nM] | apparent Kd [2] [nM] | apparent Kd [3] [nM] | apparent Kd [4] [nM]
39 | UUACCACAUGAGGAUCACCCAUGUCAGGAUAUACUAUUAACUACAUUUUCUUAUUUUAGUAGAAGGGACACUUU | 26 | 23.1 |  | 
40 | AGAUUUUUUACAGGAUAUGUUAGUUUACAGUUGAUUGGUUAUUACAUUAUGACAGAAGGGUAGAACAUGAGGAUCACCCAUGUA |  |  | 374 | 174
41 | CUGGUUGUCGAGGAUAUGCACCGGCUCGCUGACGCAGAAGGCGACACAUGAGGAUCACCCAUGUCGGUUCGCGA | 15.6 | 31.3 |  | 
42 | AUCAAUCGUGUAGGAUAUGCGUGGCGAAGCUAUGCAGAAGGACAUGAGGAUCACCCAUGUCUUUCUGUCUGCGUACAGACAGGA | 18 | 43.4 |  | 
43 | AAUCGGGAGCAGAAGGCAUGUCAUAAGACAUGAGGAUCACCCAUGUAGUUAAGAUGAAAAUCGCAUGAGGAUAUGCUCCCGUAA |  |  | 115 | 18.5
44 | UGGUACUAGGGAGGAUAUGGGAAGAUACAUGAGGAUCACCCAUGUUAAAGAAUGCCGAGAGGCAACUAGAAGGCCCUAGUACCU |  |  | 293 | 16.3
45 | CGCAGUACUUAGGUACCACACAUGAGGAUCACCCAUGUAUCACAGGAUAUGCAUGAUAUAUUCAGGCAGAAGGGUGAUCUUACC |  |  | 79.7 | 318
46 | GAAAAGUCAGGAUAUGCAGAUAAAAAAACGAAAAAAAAUCUGCAGAAGGGACAUGAGGAUCACCCAUGUAAAAG | 35.3 | 74.6 |  | 
47 | GGAUAGGACAGAGGAUAUACGUGCUCGAGAUACUAGCAAAAUUUCCUCACAUGAGGAUCACCCAUGUAGAAGGCUGUCCUAUCG | 28.7 | 255 |  | 
48 | UAGGGUGUACGAGGAUAUGGGCAUUGGUGGAUCUCAGAAGGCGUAUACGCGCGCAGACAUGAGGAUCACCCAUGUACCCGGCUU |  |  | 62.8 | 23.6
49 | GAGUGGAGGUAAGGAUAUACAAUGAUAAUCACAGUAGAAGGUACUAACAUGAGGAUCACCCAUGUAGGACUAUACCAGAGAGGG |  |  | 17.4 | 18
50 | GAAUAUUCGUUGUACAUGAGGAUCACCCAUGUAACUUGACAUGAGGAUAUGGAUUCUAAUUGGAUCCAGAAGGCAUGAAUAUUC |  |  | 48.4 | 21.8
51 | AUAAUGAGUCAAGGAUAUCCGAGCUGAAUGCUUGGAGAAGGUGACAUGAGGAUCACCCAUGUCUCUCCGAGCAUGGUAUUCUCA | 28.4 | 26.6 |  | 
52 | CGCCAUCCCGGUGGCGUGAGGAUACCAGAAGGGACGAUCUCACAUGAGGAUCACCCAUGUUAUAGUCAGGAUAUGGGUUCAUCA |  |  | 88.5 | 12.3
53 | CAGGCCUUAGGAUAUACACGGUGUCGAACGAGCUCCUACACACAUGAGGAUCACCCAUGUAGAAGGAAGGGAUA | 24.6 | 32 |  | 
54 | GGGAUCACCGUCAGGAUAUGUGACCGUACUAUCGGGCAGAAGGGACAUGAGGAUCACCCAUGUUGUCGUAGACU | 20.7 | 58.1 |  | 
55 | GCACAUUUGUAAGGAUAUACUACAUGAGGAUCACCCAUGUGCAUGGAGAUUGUAGAAGGUACAGCAAUAUUGAUUAACGUUAUA |  |  | 134 | 77.2
56 | ACACGGUAUGUAGGAUAUGCAUAGCAUUGCUAUGCAGAAGGACAUGAGGAUCACCCAUGUAUGUAUUCCAUACUAAUCCCGUGU | 5.49 | 5.58 |  | 
